We go through 35 molecules from ChEMBL document CHEMBL1126293, “Substrate specificity of isopenicillin N synthase” (J Med Chem, 1992).

For assay [1], the target named is T1, Isopenicillin N synthase (Penicillium chrysogenum) (UniProt P08703).
T1 sequence (whole entry): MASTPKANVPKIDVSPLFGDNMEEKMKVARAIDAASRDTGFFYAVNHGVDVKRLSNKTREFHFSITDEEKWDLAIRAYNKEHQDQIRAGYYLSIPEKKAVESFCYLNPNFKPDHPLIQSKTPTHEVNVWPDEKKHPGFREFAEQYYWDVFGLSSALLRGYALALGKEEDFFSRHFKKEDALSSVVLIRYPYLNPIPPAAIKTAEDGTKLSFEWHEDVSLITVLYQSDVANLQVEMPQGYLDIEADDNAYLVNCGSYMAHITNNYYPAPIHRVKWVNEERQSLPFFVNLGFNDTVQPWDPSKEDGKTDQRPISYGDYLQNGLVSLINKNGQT
The experiment in a line: Anti-micrococcus luteus activity was tested for inhibition of isopenicillin N synthetase. The note with it: Penicillium chrysogenum (Penicillium notatum). The method, boiled down:
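Peptide added at a known amount to a standard IPNS reaction mixture with ACV as substrate before starting the reaction with enzyme. Applied to peptides not converted to an anti-M. luteus product. Percent inhibition derived from the ratio of reaction rates with and without the peptide.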

The nature of assay [2]: Antibiotic activity against Micrococcus luteus (ATCC 9341 strain). The assay is classed as functional. The method, boiled down:
(§1)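 Peptides at 0.3 mM incubated with purified IPNS in Tris-HCl pH 8.0 containing KCl, MgSO4, FeSO4, ascorbate and DTT, at 25 °C for 2–20 min in quadruplicate, then stopped with ethanol. Samples with and without penicillinase went into wells on M. luteus ATCC 9341 lawns, incubated overnight at 37 °C, and inhibition zones were read. Peptides giving no product were retested for 1 h at 3 mM.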

A further assay concerns Micrococcus luteus. The experiment in a line: In vitro antibiotic activity against Micrococcus luteus(ATCC 9341 stain). The assay is classed as functional, organism-based. In short, it runs like this:
as §1

`N[C@@H](CCCC(=O)N[C@@H](CSSC[C@H](NC(=O)CCC[C@H](N)C(=O)O)C(=O)N[C@H](COCc1ccccc1)C(=O)O)C(=O)N[C@H](COCc1ccccc1)C(=O)O)C(=O)O`: the Activity entry in assay [1] is “No activity”. Moreover, the Antibiotic activity result in assay [2] is “No activity”.
`COC(=O)CCCCC(=O)N[C@@H](CSSC[C@H](NC(=O)CCCCC(=O)OC)C(=O)N[C@@H](C(=O)O)C(C)C)C(=O)N[C@@H](C(=O)O)C(C)C`: the Antibiotic activity result with Micrococcus luteus was “Yes”.
Turning to `COCC(COC)[C@@H](NC(=O)C(CSSCC(NC(=O)CCC[C@H](N)C(=O)O)C(=O)N[C@@H](C(=O)O)C(COC)COC)NC(=O)CCC[C@H](N)C(=O)O)C(=O)O` (some centres undefined), the Activity result in assay [1] is “No activity”. For the same molecule, in assay [2], the Antibiotic activity entry was “No activity”.
For `N[C@@H](CCCC(=O)NC(CSSCC(NC(=O)CCC[C@H](N)C(=O)O)C(=O)NC1(C(=O)O)CCCC1)C(=O)NC1(C(=O)O)CCCC1)C(=O)O` (some centres undefined), the Activity result in assay [1] was “No activity”. In assay [2], the Antibiotic activity result is “No activity”.
Take `CC(C)[C@@H](NC(=O)[C@H](CSSC[C@H](NC(=O)c1cccc(CC(=O)O)c1)C(=O)N[C@@H](C(=O)O)C(C)C)NC(=O)c1cccc(CC(=O)O)c1)C(=O)O`: the Activity result in assay [1] was “No activity”. The Antibiotic activity result in assay [2] is “No activity”.
With `NC(=O)C[C@@H](NC(=O)C(CSSCC(NC(=O)CCC[C@H](N)C(=O)O)C(=O)N[C@H](CC(N)=O)C(=O)O)NC(=O)CCC[C@H](N)C(=O)O)C(=O)O` (some centres undefined), the Antibiotic activity entry in assay [2] is “No activity”.
Regarding `CC(C)[C@@H](NC(=O)[C@H](CSSC[C@H](NC(=O)COc1ccccc1)C(=O)N[C@@H](C(=O)O)C(C)C)NC(=O)COc1ccccc1)C(=O)O`, the Antibiotic activity result in the assay with Micrococcus luteus was “Yes”.
Consider `CC(C)[C@@H](NC(=O)[C@H](CCS)NC(=O)CCC[C@H](N)C(=O)O)C(=O)O`, for which the Antibiotic activity entry in assay [2] is “No activity”.
The same measure, in the same setting: for `CSC[C@@H](NC(=O)C(CSSCC(NC(=O)CCC[C@H](N)C(=O)O)C(=O)N[C@H](CSC)C(=O)O)NC(=O)CCC[C@H](N)C(=O)O)C(=O)O` (some centres undefined) the value was “No activity”.
For the molecule `N[C@@H](CCCC(=O)NC(CSSCC(NC(=O)CCC[C@H](N)C(=O)O)C(=O)N[C@@H](C(=O)O)C1CCCCC1)C(=O)N[C@@H](C(=O)O)C1CCCCC1)C(=O)O` (some centres undefined), in assay [1], the Activity result was “No activity”. For the same molecule, the Antibiotic activity entry in assay [2] is “No activity”.
Regarding `CC(C)[C@@H](NC(=O)[C@H](CSSC[C@H](NC(=O)Cc1ccccc1)C(=O)N[C@@H](C(=O)O)C(C)C)NC(=O)Cc1ccccc1)C(=O)O`, in the assay on Micrococcus luteus, the Antibiotic activity result is “Yes”.
On to `COCC(COC)[C@H](NC(=O)C(CSSCC(NC(=O)CCC[C@H](N)C(=O)O)C(=O)N[C@H](C(=O)O)C(COC)COC)NC(=O)CCC[C@H](N)C(=O)O)C(=O)O` (some centres undefined), for which the Activity result in assay [1] was “No activity”. The Antibiotic activity result in assay [2] is “No activity”.
For the molecule `N[C@@H](CCCC(=O)NC(CSSCC(NC(=O)CCC[C@H](N)C(=O)O)C(=O)N[C@H](CC1CNc2ccccc21)C(=O)O)C(=O)N[C@H](CC1CNc2ccccc21)C(=O)O)C(=O)O` (some centres undefined), in assay [2], the Antibiotic activity result was “No activity”.
On the same count and under the same terms, for `N[C@@H](CCCC(=O)NC(CSSCC(NC(=O)CCC[C@H](N)C(=O)O)C(=O)NC(Cc1cccs1)C(=O)O)C(=O)NC(Cc1cccs1)C(=O)O)C(=O)O` (some centres undefined) the value was “No activity”.
On to `CC(C)[C@H](NC(=O)CCC[C@H](N)C(=O)O)C(=O)N[C@@H](C(=O)O)C(C)C`, for which, in assay [2], the Antibiotic activity result was “No activity”.
The same measure, in the same setting: for `CS(=O)(=O)C[C@@H](NC(=O)C(CSSCC(NC(=O)CCC[C@H](N)C(=O)O)C(=O)N[C@H](CS(C)(=O)=O)C(=O)O)NC(=O)CCC[C@H](N)C(=O)O)C(=O)O` (some centres undefined) the value was “No activity”; for `CC(C)=C(NC(=O)C(CS)NC(=O)CCC[C@H](N)C(=O)O)C(=O)O` (some centres undefined), “No activity”.
Regarding `CC(C)[C@@H](NC(=O)[C@@H]1CSC(C)(C)N1C(=O)CCC[C@H](N)C(=O)O)C(=O)O`, the Activity entry in assay [1] was “No activity”. In addition, the Antibiotic activity result in assay [2] is “No activity”.
For the molecule `CC(C)[C@@H](NC(=O)[C@H](CSSC[C@H](NC(=O)[C@@H]1CCCN1C(=O)CN)C(=O)N[C@@H](C(=O)O)C(C)C)NC(=O)[C@@H]1CCCN1C(=O)CN)C(=O)O`, the Activity entry in assay [1] was “No activity”. In addition, the Antibiotic activity result in assay [2] was “No activity”.
Regarding `N[C@@H](CCCC(=O)NC(CSSCC(NC(=O)CCC[C@H](N)C(=O)O)C(=O)N[C@H](Cc1cccs1)C(=O)O)C(=O)N[C@H](Cc1cccs1)C(=O)O)C(=O)O` (some centres undefined), in assay [2], the Antibiotic activity result is “No activity”.
As for `CC(C)[C@@H](NC(=O)[C@H](CS)NC(=O)[C@@H](N)CCC(=O)O)C(=O)O`, the Activity result in assay [1] is “No activity”. The Antibiotic activity result in assay [2] is “No activity”.
With `CC(C)C(NC(=O)C(CS)NC(=O)CCC[C@H](N)C(=O)O)S(=O)(=O)O` (some centres undefined), in assay [2], the Antibiotic activity result was “No activity”.
Still for that read-out and setting: for `CC(C)[C@@H](NC(=O)[C@H](Cc1c[nH]cn1)NC(=O)CCC[C@H](N)C(=O)O)C(=O)O` the value was “No activity”.
Turning to `CC(C)[C@@H](NC(=O)[C@H](CS)NC(=O)CC[C@H](N)C(=O)O)C(=O)O`, the Activity entry in assay [1] was “No activity”. Moreover, the Antibiotic activity entry in assay [2] was “No activity”.
For `CC(C)[C@@H](NC(=O)[C@H](CSSC[C@H](NC(=O)CCCCC(=O)O)C(=O)N[C@@H](C(=O)O)C(C)C)NC(=O)CCCCC(=O)O)C(=O)O`, in the assay with Micrococcus luteus, the Antibiotic activity result was “Yes”.
Regarding `C=CC[C@H](NC(=O)CCC[C@H](N)C(=O)O)C(=O)N[C@@H](C(=O)O)C(C)C`, the Activity result in assay [1] is “No activity”. The Antibiotic activity result in assay [2] is “No activity”.
With `C=C(NC(=O)CCC[C@H](N)C(=O)O)C(=O)N[C@H](COCc1ccccc1)C(=O)O`, the Activity result in assay [1] was “No activity”. Moreover, the Antibiotic activity result in assay [2] is “No activity”.
For `N[C@@H](CCCC(=O)NC(CSSCC(NC(=O)CCC[C@H](N)C(=O)O)C(=O)N[C@H](CO)C(=O)O)C(=O)N[C@H](CO)C(=O)O)C(=O)O` (some centres undefined), in the assay with Micrococcus luteus, the Antibiotic activity result was “Yes”.
As for `N[C@@H](CCCC(=O)NC(CSSCC(NC(=O)CCC[C@H](N)C(=O)O)C(=O)N[C@H](COCc1ccccc1)C(=O)O)C(=O)N[C@H](COCc1ccccc1)C(=O)O)C(=O)O` (some centres undefined), the Activity entry in assay [1] was “No activity”. In addition, the Antibiotic activity result in assay [2] is “No activity”.
With `CC(Cl)[C@@H](NC(=O)C(CSSCC(NC(=O)CCC[C@H](N)C(=O)O)C(=O)N[C@@H](C(=O)O)C(C)Cl)NC(=O)CCC[C@H](N)C(=O)O)C(=O)O` (some centres undefined), the Activity entry in assay [1] is “No activity”. In addition, in assay [2], the Antibiotic activity entry was “No activity”.
In the case of `C[S+]([O-])C[C@@H](NC(=O)C(CSSCC(NC(=O)CCC[C@H](N)C(=O)O)C(=O)N[C@H](C[S+](C)[O-])C(=O)O)NC(=O)CCC[C@H](N)C(=O)O)C(=O)O` (some centres undefined), the Antibiotic activity entry in assay [2] was “No activity”.
In the case of `N[C@@H](CCCC(=O)NC(CSSCC(NC(=O)CCC[C@H](N)C(=O)O)C(=O)N[C@H](Cc1ccccc1)C(=O)O)C(=O)N[C@H](Cc1ccccc1)C(=O)O)C(=O)O` (some centres undefined), the Antibiotic activity result in assay [2] was “No activity”.
As to `CC(NC(=O)CCC[C@H](N)C(=O)O)C(=O)N[C@@H](C(=O)O)C(C)(C)S` (some centres undefined), the Activity result in assay [1] was “No activity”.
Turning to `N[C@@H](CCCC(=O)NC(CSSCC(NC(=O)CCC[C@H](N)C(=O)O)C(=O)N[C@@H](Cc1cccs1)C(=O)O)C(=O)N[C@@H](Cc1cccs1)C(=O)O)C(=O)O` (some centres undefined), in assay [2], the Antibiotic activity entry is “No activity”.
Same read-out and setting: as for `N[C@@H](CCCC(=O)NC(CSSCC(NC(=O)CCC[C@H](N)C(=O)O)C(=O)N[C@H](CC(=O)O)C(=O)O)C(=O)N[C@H](CC(=O)O)C(=O)O)C(=O)O` (some centres undefined), the entry is “No activity”.
